The subject of experiment [1] is Staphylococcus aureus. The experiment is described as follows: Induction of membrane morphological changes in methicillin resistant Staphylococcus aureus ATCC BAA 1556 assessed as cellular debris formation at 4 times of MIC measured after 1 hrs by FE-SEM analysis. It counts as functional, organism-based. The procedure, abridged:
(§1)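 Methods give 30 min; legend gives 1 h. Washed, fixed in 4% glutaraldehyde in 0.2 M Na-cacodylate for 3 h, dehydrated through graded ethanol, dried with HMDS, Au/Pd-coated (~20 nm) and imaged by SEM. Untreated cells as control.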

Experiment [2] has as its system Cell membrane. Briefly: Induction of membrane disruption in bacterial inner membrane mimic DOPC/DOPG (7:3) large unilamellar vesicles assessed as induction of dye leakage at 50 ug/ml measured after 100 mins by calcein dye based analysis. The class given is subcellular. As to conditions: dose 50.0 µg/ml. The procedure, abridged: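 LUVs loaded with calcein: DOPC/DOPG 7:3 w/w (bacterial mimic) or DOPC/cholesterol 10:1 w/w (mammalian mimic). Mixed 1:1 by volume with peptide at 5, 10, 20, 30 or 50 μg/mL. Fluorescence (ex 490/em 520 nm) read every 10 min for 100 min. Leakage expressed relative to 10% Triton X-100 lysis (100%), after subtracting liposome background. Triplicate.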

The subject of experiment [3] is Cell membrane. The experiment is described as follows: Disruption of cell membrane in Escherichia coli ATCC BAA-2452 assessed as increase in PI fluorescence intensity measured after 1 hrs by PI staining based flow cytometric analysis. The procedure, abridged:
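Mid-log E. coli ATCC BAA-2452 grown in Mueller Hinton broth, washed thrice and resuspended at 10^7 CFU/mL in 10 mM Tris pH 7.4. […] Controls: PBS (negative) and 10% Triton X-100 (positive). Triplicate; two-tailed unpaired t-test.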

Experiment [4] has as its system Escherichia coli. Briefly: Bactericidal activity against […] Escherichia coli ATCC BAA 2452 assessed as inhibition of bacterial growth at 4 times of MIC incubated for 4 hrs by Time kill assay. The class given is functional. The procedure, abridged:
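Aliquots taken every 30 min for 4 h and plated on agar for viable colony counts. Two independent experiments in triplicate.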

In experiment [5] the test system is Staphylococcus aureus. Briefly: Antibacterial activity against methicillin resistant Staphylococcus aureus ATCC BAA 1556 assessed as fold increase in MIC incubated for 24 hrs in presence of Ca2+ ions by CLSI based broth microdilution method. The class given is functional. The procedure, abridged: (§2)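 CLSI broth microdilution. Overnight cultures diluted in cation-adjusted Mueller Hinton broth to 10^6 CFU/mL, mixed 1:1 with 2-fold serial peptide dilutions, 24 h at 37 °C. […] MIC is the lowest concentration inhibiting growth. Three independent assays in triplicate.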

Experiment [6] relates to MRC5. The experiment is described as follows: Antiproliferative activity human MRC5 cells assessed as reduction in cell viability at 250 ug/ml incubated for 24 hrs by MTS assay. It counts as functional. Particulars: dose 250 µg/ml. The procedure, abridged:
(§3)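 Cells seeded at 10,000 per well 24 h before treatment. Media: MRC-5 and HEK293 in DMEM with 10% FBS; HepaRG in William's E with GlutaMAX; HEKa in Dermal Cell Basal medium plus keratinocyte growth kit. Peptide at 10–250 μg/mL in triplicate for 24 h, 37 °C, 5% CO2. MTS added for 2 h, then A490 read. Survival is blank-corrected OD as % of untreated control.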

The test system of experiment [7] is Staphylococcus aureus. The experiment is described as follows: Antibacterial activity against methicillin resistant Staphylococcus aureus ATCC BAA 1556 assessed as fold increase in MIC incubated for 24 hrs in presence of K+ ions by CLSI based broth microdilution method. The class given is functional. The procedure, abridged: as §2
Experiment [8] deals with HepaRG. The experiment is described as follows: Antiproliferative activity human HepaRG cells assessed as reduction in cell viability at 50 ug/ml incubated for 24 hrs by MTS assay. As to conditions: dose 50 µg/ml. The class given is functional. The procedure, abridged: as §3
Experiment [9] deals with Staphylococcus aureus. Briefly: Antibacterial activity against methicillin resistant Staphylococcus aureus ATCC BAA 1556 assessed as fold increase in MIC incubated for 24 hrs in presence of NH4+ ions by CLSI based broth microdilution method. It counts as functional. The procedure, abridged:
as §2

Experiment [10] relates to Cell membrane. The experiment is described as follows: Disruption of cell membrane in methicillin resistant Staphylococcus aureus ATCC BAA 1556 assessed as cell membrane perturbation at 4 times of MIC measured after 1 hrs by DAPI and PI double staining based fluorescence microscopic analysis. The procedure, abridged:
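Mid-log cells washed in PBS (10 mM, pH 7.3), 10^7 CFU/mL, treated at MIC and 4× MIC for 1 h. Pelleted and washed, then stained with PI for 15 min at 37 °C in the dark, then DAPI for 15 min at 37 °C in the dark. Untreated controls. Imaged by fluorescence microscopy, 60× oil objective.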

Experiment [11] deals with Escherichia coli. Briefly: Antibacterial activity against Escherichia coli ATCC 25922 assessed as fold increase in MIC incubated for 24 hrs in presence of Ca2+ ions by CLSI based broth microdilution method. The class given is functional. The procedure, abridged: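 E. coli MICs by CLSI broth microdilution in cation-adjusted Mueller Hinton broth. […] Inoculum was 10^6 CFU/mL with 2-fold serial peptide dilutions, incubated 24 h at 37 °C. MIC is the lowest concentration inhibiting growth. Three independent assays, each in triplicate.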

Experiment [12] has as its system Staphylococcus aureus. Briefly: Induction of membrane morphological changes in methicillin resistant Staphylococcus aureus ATCC BAA 1556 assessed as cell surface wrinkling at 4 times of MIC measured after 1 hrs by FE-SEM analysis. It counts as functional, organism-based. The procedure, abridged:
as §1

The subject of experiment [13] is Escherichia coli. The experiment is described as follows: Induction of membrane morphological changes in Escherichia coli ATCC BAA-2452 assessed as cell surface blebs formation at 4 times of MIC measured after 1 hrs by FE-SEM analysis. It counts as functional, organism-based. The procedure, abridged:
(§4)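 E. coli ATCC BAA-2452 grown to exponential phase in MHB at 37 °C with shaking, then diluted to 2 × 10^6 CFU/mL. […] Cells were PBS-washed and fixed 3 h in 4% glutaraldehyde in 0.2 M cacodylate. Then ethanol-dehydrated, HMDS-dried, Au/Pd-coated and imaged by FE-SEM. Untreated control.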

Experiment [14] deals with Escherichia coli. Briefly: Induction of membrane morphological changes in Escherichia coli ATCC BAA-2452 assessed as cellular debris formation at 4 times of MIC measured after 1 hrs by FE-SEM analysis. The class given is functional, organism-based. The procedure, abridged: as §4
Experiment [15] deals with Staphylococcus aureus. Briefly: Induction of membrane morphological changes in methicillin resistant Staphylococcus aureus ATCC BAA 1556 assessed as cell surface roughening at 4 times of MIC measured after 1 hrs by FE-SEM analysis. It counts as functional, organism-based. The procedure, abridged:
as §1

Experiment [16] is described as follows: Antiproliferative activity human HEKa cells assessed as reduction in cell viability at 250 ug/ml incubated for 24 hrs by MTS assay. The class given is functional. As to conditions: dose 250 µg/ml. The procedure, abridged: as §3

Calls of active or inactive are those of the source. No cut-off for these calls is given here.

H-KWLKKWLKWWKK-NH2: the outcome in experiment [1], in experiment [10], in experiment [12], in experiment [13], in experiment [14] and in [15] was Active. Also, the Activity in experiment [2] was 80%; in experiment [3], “Dose-Dependent Effect”; in [6], over 60%; in experiment [8], over 75%. Also, the “inhibition (INH)” value in experiment [4] amounted to 70%. In addition, the “fold change (FC)” value in [5], in experiment [7], in [9] and in [11] was 2 throughout.
On to H-RWLRRWLRWWRR-NH2, for which the Activity in experiment [2] was 80%; in experiment [3] it was “Dose-Dependent Effect”; in experiment [16] it was under 30%; in [6] it was under 30%; in experiment [8] it was under 60%. Further, the “fold change (FC)” value in [5], in [7], in experiment [9] and in experiment [11] was 2 each time. Further, in experiment [10], the outcome was Active.
